Laboratory results taken from ChEMBL document CHEMBL4043073, “Boronic Acid Modifications Enhance the Anti-Influenza A Virus Activities of Novel Quindoline Derivatives” (J Med Chem, 2017).
Calls of active or inactive are those of the source. No cut-off for these calls is given here.

What was measured:
NCI-H1299 = experiment: Cytotoxicity against human H1299 cells at 20 uM after 48 hrs by resazurin based fluorescence method; format: cell-based; conditions: nci-h1299, 48 h
How it was run: (§1)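 Confluent MDCK, A549 or H1299 cells exposed in triplicate to compound for 48 h at 37 °C (A549/H1299 at 20 μM). Resazurin added to 0.2 mg/mL final for 16 h. Fluorescence read at ex 544 / em 595 nm; viability as % of untreated.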

A549 = experiment: Cytotoxicity against human A549 cells at 20 uM after 48 hrs by resazurin based fluorescence method; format: cell-based; conditions: a549, 48 h; how it was run: as §1
Influenza A virus [1] = experiment: Antiviral activity against Influenza A virus (A/Puerto Rico/8/34(H1N1)) infected in Kunming mouse assessed as intact columnar epithelium in bronchiole without inflammatory cell infiltration at 20 mg/kg/day, po qd for 4 days by hematoxylin and eosin staining based assay; format: functional, organism-based; conditions: A/Puerto Rico/8/1934(H1N1)
Influenza A virus [2] = experiment: Antiviral activity against Influenza A virus (A/Puerto Rico/8/34(H1N1)) infected in Kunming mouse assessed as viral titer reduction in lungs at 20 mg/kg/day, po qd for 4 days measured on day 4 post last dose by crystal violet staining based plaque assay; format: functional, organism-based; conditions: A/Puerto Rico/8/1934(H1N1)
How it was run: (§2)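 Female 4-week-old Kunming mice infected intranasally with PR8 (4 HAU/mouse). Oral gavage once daily began 2 h post-inoculation; placebo control. Mice euthanised on day 4; lungs homogenised in PBS and titrated by plaque assay on cell monolayers (agarose overlay, 3 days, crystal violet).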

Influenza A virus [3] = experiment: Antiviral activity against Influenza A virus (A/Puerto Rico/8/34(H1N1)) infected in MDCK cells assessed as reduction in virus titer at 10 uM preincubated with virus for 1 hr followed by viral infection measured after 24 hrs by crystal violet staining based plaque assay; format: functional, cell-based; conditions: A/Puerto Rico/8/1934(H1N1)
How it was run: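 PR8 (MOI 1.0) preincubated with compound (2.5–10 μM) 1 h at 37 °C, then used to infect MDCK cells. After adsorption, medium with the same compound concentration was added. At 24 h p.i. supernatant virus titer was measured by plaque assay; n = 3.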

[4] = Selectivity index, ratio of CC50 for MDCK cells to IC50 for Influenza A virus (A/Puerto Rico/8/34(H1N1)) infected in MDCK cells assessed as reduction in virus-induced cytopathic effect; format: toxicity, cell-based; conditions: dog, read-out: Ratio CC50/IC50
Influenza A virus [5] = experiment: Antiviral activity against Influenza A virus (A/Puerto Rico/8/34(H1N1)) infected in MDCK cells assessed as reduction in viral HA titer by measuring reduction in chicken RBC […] after 24 hrs by hemagglutination test; format: functional, cell-based; conditions: A/Puerto Rico/8/1934(H1N1)
How it was run: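 MDCK cells infected at MOI 3.0 (single-cycle) with PR8, Cal09 or swine H3N2 Minnesota, then treated with compound for 24 h. Supernatant HA titers were read by 2-fold serial dilution with an equal volume of 1% chicken RBCs, 60 min at 4 °C. Expressed as percent of untreated-cell HA titer; IC50 derived; n = 4.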

Influenza A virus [6] = experiment: Antiviral activity against Influenza A virus (A/Puerto Rico/8/34(H1N1)) infected in Kunming mouse assessed as survival rate at 20 mg/kg/day, po qd for 7 days measured on day 14 post infection (reference value: 30%); format: functional; conditions: A/Puerto Rico/8/1934(H1N1)
[7] = test system: Influenza A virus (A/Puerto Rico/8/1934(H1N1)); experiment: Inhibition of Influenza A virus (A/Puerto Rico/8/34(H1N1)) neuraminidase using MUNANA as substrate preincubated for 30 mins followed by substrate addition measured after 30 mins by fluorescence assay relative to control
How it was run: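 Inactivated PR8 virus supernatant mixed with compound (10 μM) in 33 mM MES […], 4 mM CaCl2 for 30 min at 37 °C. MUNANA (20 μM) was added for 30 min at 37 °C and the reaction stopped with glycine/ethanol pH 10.7. Fluorescence read at ex 360 / em 440 nm; zanamivir 10 μM as reference; n = 3.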

Influenza A virus [8] = experiment: Antiviral activity against Influenza A virus (A/Puerto Rico/8/34(H1N1)) infected in Kunming mouse assessed as pulmonary viral titer reduction at 10 mg/kg/day, po qd for 4 days measured on day 4 post last dose by crystal violet staining based plaque assay; format: functional, organism-based; conditions: A/Puerto Rico/8/1934(H1N1); how it was run: as §2
Influenza A virus [9] = experiment: Antiviral activity against Influenza A virus (A/Puerto Rico/8/34(H1N1)) infected in A549 cells assessed as reduction in localization of viral NP protein in nucleus at 10 uM preincubated with virus at 37 degC for 1 hr followed by viral adsorption at 4 degC for 1 hr and subsequent infection in A549 cells measured at 2 to 4 hrs post infection by FITC-staining based immunofluorescence microscopic method; format: functional, cell-based; conditions: A/Puerto Rico/8/1934(H1N1)
How it was run: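 PR8 (MOI 1.0) pretreated with 10 μM compound 1 h at 37 °C, adsorbed 1 h at 4 °C, then A549 cells were kept in infecting medium with 10 μM compound. Fixed with 4% paraformaldehyde at 2 or 4 h p.i., permeabilised with Triton X-100 and blocked. Anti-NP plus FITC secondary, confocal imaging; nuclear NP intensity per unit area quantified (n = 30 images).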

Influenza A virus [10] = experiment: Antiviral activity against Influenza A virus (A/Puerto Rico/8/34(H1N1)) infected in MDCK cells assessed as virus yeild reduction preincubated with virus at 37 degreeC for 1 hr followed by viral infection for 1 hr measured after 3 days by crystal violet staining based plaque assay; format: functional, cell-based; conditions: A/Puerto Rico/8/1934(H1N1)
How it was run: (§3)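 Plaque reduction: about 50–100 PFU/well of PR8, Cal09 or Minnesota preincubated with compound (0–10 μM) 1 h at 37 °C. Mixture then adsorbed to MDCK monolayers 1 h at 4 °C. Overlay was DMEM with 1.5% agarose, DEAE-dextran and 1 μg/mL TPCK-trypsin for 3 days at 37 °C. Glutaraldehyde fix, crystal violet stain, plaque count; IC50 derived; n = 4.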

[11] = Drug uptake in human A549 cell nucleus at 20 uM after 4 hrs by DAPI staining based confocal microscopic analysis; format: ADME; conditions: a549, 4 h
How it was run: (§4)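 A549 cells incubated with 20 μM compound 4 h at 37 °C, then fixed and DAPI-stained. Compound intrinsic fluorescence located by confocal microscopy.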

[12] = Cytotoxicity against MDCK cells after 48 hrs by resazurin based fluorescence method; format: cell-based, Canis lupus familiaris; conditions: dog; how it was run: as §1
[13] = Drug uptake in human A549 cell cytoplasm at 20 uM after 4 hrs by DAPI staining based confocal microscopic analysis; format: ADME; conditions: a549, 4 h; how it was run: as §4
Influenza A virus [14] = experiment: Antiviral activity against Influenza A virus (A/Puerto Rico/8/34(H1N1)) infected in Kunming mouse assessed as intact columnar epithelium in bronchiole without inflammatory cell infiltration at 10 mg/kg/day, po qd for 4 days by hematoxylin and eosin staining based assay; format: functional, organism-based; conditions: A/Puerto Rico/8/1934(H1N1)
Influenza A virus [15] = experiment: Antiviral activity against Influenza A virus (A/swine/Minnesota/02719/2009(H3N2)) infected in MDCK cells assessed as virus yeild reduction preincubated with virus at 37 degC for 1 hr followed by viral infection for 1 hr measured after 3 days by crystal violet staining based plaque assay; format: functional, cell-based; how it was run: as §3
[16] = Drug uptake in human A549 cell membranes at 20 uM after 4 hrs by DAPI staining based confocal microscopic analysis; format: ADME; conditions: a549, 4 h; how it was run: as §4
[17] = Drug uptake in human A549 cells at 20 uM after 4 hrs by DAPI staining based confocal microscopic analysis; format: ADME, cell-based; conditions: a549, 4 h; how it was run: as §4
[18] = test system: Influenza A virus (A/California/04/2009(H1N1)); experiment: Antiviral activity against Influenza A virus (A/California/04/2009(H1N1)) infected in MDCK cells assessed as virus yeild reduction preincubated with virus at 37 degC for 1 hr followed by viral infection for 1 hr measured after 3 days by crystal violet staining based plaque assay; format: functional, cell-based; how it was run: as §3
[19] = Selectivity index, ratio of CC50 for MDCK cells to IC50 for Influenza A virus (A/Puerto Rico/8/34(H1N1)) infected in MDCK cells by plaque assay; format: toxicity, cell-based; conditions: dog, read-out: Ratio CC50/IC50
Influenza A virus [20] = experiment: Antiviral activity against Influenza A virus (A/Puerto Rico/8/34(H1N1)) infected in MDCK cells assessed as reduction in virus-induced cytopathic effect after 48 hrs by crystal violet staining based assay; format: functional, cell-based; conditions: A/Puerto Rico/8/1934(H1N1)
How it was run: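 MDCK cells infected with PR8 at MOI 0.1; compounds added in triplicate after inoculum removal. After 48 h cells were fixed with 4% formaldehyde and stained with 0.1% crystal violet. Dye was methanol-solubilised and read at 570 nm; IC50 was the concentration halving CPE.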

In the case of `O=C(Nc1cccc(Nc2c3ccccc3nc3c2[nH]c2ccccc23)c1)c1ccc(B(O)O)cc1`, the Activity (NCI-H1299) is reported as “Non-Toxic” and the Activity (A549) is reported as “Non-Toxic”.

In the case of `CCOC(=O)C1=C[C@@H](OC(CC)CC)[C@H](NC(C)=O)[C@@H](N)C1` [OSELTAMIVIR], the Activity (Influenza A virus [1]) is reported as “Active”, the Activity (Influenza A virus [2]) is reported as “Active” and the Activity (Influenza A virus [3]) is reported as “Active”. The selectivity ratio [4] was 36.2, the Activity (Influenza A virus [5]) was “Active” and the survival at 20 mg/kg/day (Influenza A virus [6]) was 80%.

In the case of `Nc1ccc(Nc2c3ccccc3nc3c2[nH]c2ccccc23)cc1`, the Activity (NCI-H1299) is reported as “Non-Toxic” and the Activity (A549) is reported as “Non-Toxic”.

In the case of `O=C(Nc1ccc(Nc2c3ccccc3nc3c2[nH]c2ccccc23)cc1)c1cccc(B(O)O)c1`, the Activity (NCI-H1299) is reported as “Non-Toxic” and the Activity (A549) is reported as “Non-Toxic”.

For `CC(=O)N[C@H]1[C@H]([C@H](O)[C@H](O)CO)OC(C(=O)O)=C[C@@H]1NC(=N)N`, the inhibition [7] was > 85%.

In the case of `O=C(Nc1ccc(Nc2c3ccccc3nc3c2[nH]c2ccccc23)cc1)c1ccc(B(O)O)cc1`, the Activity (NCI-H1299) is reported as “Non-Toxic” and the Activity (A549) is reported as “Non-Toxic”.

For `Nc1cccc(Nc2c3ccccc3nc3c2[nH]c2ccccc23)c1`, the Activity (NCI-H1299) was “Non-Toxic” and the Activity (A549) was “Non-Toxic”.

In the case of `O=C(Nc1ccccc1Nc1c2ccccc2nc2c1[nH]c1ccccc12)c1ccc(B(O)O)cc1`, the Activity (NCI-H1299) is reported as “Non-Toxic”, the Activity (Influenza A virus [3]) is reported as “Active” and the Activity (Influenza A virus [8]) is reported as “Active”. The Activity (Influenza A virus [9]) was “Active”, the Activity (Influenza A virus [10]) was “Active” and the Drug uptake [11] was “Not Active”. The CC50 at 48 h [12] was 78.6 µM, the Drug uptake [13] was “Active” and the inhibition [7] was 56%. For the same compound, the Activity (Influenza A virus [14]) was “Active”, the Activity (A549) was “Non-Toxic” and the Activity (Influenza A virus [5]) was “Active”. The Activity (Influenza A virus [15]) was “Active”, the Drug uptake [16] was “Active” and the Drug uptake [17] was “Active”. The Activity [18] was “Active”.

In the case of `O=C(Nc1cccc(Nc2c3ccccc3nc3c2[nH]c2ccccc23)c1)c1cccc(B(O)O)c1`, the Activity (NCI-H1299) is reported as “Non-Toxic” and the Activity (A549) is reported as “Non-Toxic”.

With `Nc1ccccc1Nc1c2ccccc2nc2c1[nH]c1ccccc12` the Activity (NCI-H1299) was “Non-Toxic”, the IC50 (Influenza A virus [3]) was 25.5 µM and the Activity (Influenza A virus [8]) was “inactive”. For the same compound, the Activity (Influenza A virus [9]) was “Active”, the selectivity ratio [19] was 1.5 and the Activity (Influenza A virus [10]) was “Active”. The Drug uptake [11] was “Active”, the CC50 at 48 h [12] was 37.9 µM and the inhibition [7] was “inactive”. The Activity (Influenza A virus [14]) was “Active”, the Activity (A549) was “Non-Toxic” and the selectivity ratio [4] was 0.8. For the same compound, the Activity (Influenza A virus [5]) was “Active”, the Activity (Influenza A virus [15]) was “Active” and the IC50 (Influenza A virus [20]) was 47.4 µM. The Drug uptake [17] was “Active” and the Activity [18] was “Active”.
